Screens from PubChem.
An excerpt weighted towards active compounds, which were near 3.5% of everything screened.
MrgX1 PAM = positive allosteric modulators of MrgX1, primary screen, HEK293 cells, Fluo-4 calcium flux. Mas-related G-protein coupled receptor member X1 (Homo sapiens), Q96LB2. FDSS; active compounds read high. B-score at 10 µM. 310,000 tested, 0.63% active. AID 588675, 2011;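 active means plate-corrected calcium response at least 3 library SD above typical, normal starting fluorescence, not activating the receptor alone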;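 further: compound read alongside a low EC10 to EC30 dose of BAM8-22 agonist; peak minus trough fluorescence over baseline measured at the second addition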
Target sequence (Q96LB2 whole entry, looked up): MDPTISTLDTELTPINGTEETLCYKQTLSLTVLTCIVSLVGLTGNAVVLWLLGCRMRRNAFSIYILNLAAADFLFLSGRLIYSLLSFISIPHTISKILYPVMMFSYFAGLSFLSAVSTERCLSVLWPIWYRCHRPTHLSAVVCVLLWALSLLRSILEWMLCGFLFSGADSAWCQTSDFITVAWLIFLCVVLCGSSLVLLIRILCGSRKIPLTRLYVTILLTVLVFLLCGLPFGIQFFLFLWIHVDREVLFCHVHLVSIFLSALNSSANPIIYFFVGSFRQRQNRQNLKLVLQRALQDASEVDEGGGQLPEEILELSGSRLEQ
MrgX1 ag = agonists of human MrgX1 receptor, primary screen, HEK293 cells, Fluo-4 calcium flux; 310,000 tested, 0.44% active; B-score at 10 µM; AID 588627, 2011; Fluo-4 calcium fluorescence, agonist mode; active compounds read high; Mas-related G-protein coupled receptor member X1 (Homo sapiens), Q96LB2;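 active means calcium response B-score plate-corrected fluorescence ratio at least 3 library SD, with starting fluorescence B-score inside 5 SD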
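times = overnight plating, then 30 min 37 °C plus 30 min room-temperature dye loading | assay system = stable human MrgX1 HEK293 cell line | input = fifteen thousand cells per well | signal = kinetic calcium dye fluorescence, Fluo-4 NW | dosing = compound delivered in addition one of three | read-out = B-scored fluorescence response ratio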
RGS4 pot = RGS4 potentiators or activators, primary screen, cell-based, HEK293 M3R inducible RGS4, calcium flux | B-score at 10 µM | AID 463111, 2010 | 310,000 tested, 0.92% active | carbachol calcium flux Fluo4; active compounds read low;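 active means B-score of the integrated calcium signal more than 4 SD below the library mean, with starting fluorescence not abnormally high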;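 further: negative B-score means reduced calcium response which marks RGS4 activation or potentiation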
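test system = M3R-expressing HEK293 line, RGS4 induced by doxycycline | probe or stimulus = carbachol at ECmax as muscarinic agonist stimulus | timing = dye loading 30 min 37 °C, buffer rest 30 min RT | signal = calcium dye Fluo4 fluorescence | evaluation = B score from integrated fluorescence ratio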
MrgX1 antag = antagonists of human MrgX1 receptor, primary screen, HEK293 cells, Fluo-4 calcium flux | Mas-related G-protein coupled receptor member X1 (Homo sapiens), Q96LB2 | BAM8-22 antagonism; active compounds read low | B-score at 10 µM | 310,000 tested, 1.3% active | AID 588676, 2011;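 active means calcium-response B-score plate-corrected more than 3 library SD below zero, starting fluorescence within 5 deviations, no agonist response on first addition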;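 further: peak minus trough fluorescence over baseline after final BAM8-22 challenge near maximal dose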
RGS4 inh = RGS4 inhibitors, primary screen, cell-based, HEK293 M3R inducible RGS4, calcium flux. AID 463165, 2010. 310,000 tested, 0.45% active. B-score at 10 µM. Fluo-4 calcium flux; active compounds read high; triggered by carbachol at its EC20;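 active means B-score, a plate-corrected calcium signal, over three deviations above library mean, with baseline fluorescence within five deviations of library mean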;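 further: RGS4 expression induced by doxycycline in cells with stable M3 receptor; B-score is computed from the integrated fluorescence ratio over baseline after carbachol; higher B-score means a larger calcium signal and so more RGS4 inhibition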
Target sequence (P49798 whole entry, looked up): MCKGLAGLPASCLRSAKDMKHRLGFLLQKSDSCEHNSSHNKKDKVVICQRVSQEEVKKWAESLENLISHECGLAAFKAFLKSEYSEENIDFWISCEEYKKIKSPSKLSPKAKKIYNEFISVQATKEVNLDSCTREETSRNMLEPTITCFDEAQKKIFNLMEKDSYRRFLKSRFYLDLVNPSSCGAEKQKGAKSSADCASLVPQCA
MrgX1 ant reconf = MrgX1 receptor antagonists, duplicate retest, confirmation, HEK293 cells, Fluo-4 calcium flux; shares compounds with MrgX1 antag; BAM8-22 calcium flux; active compounds read low; remaining BAM8-22 calcium response % of control (active compounds read low), % at 10 µM; 2,300 tested, 19% active;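 active means remaining agonist calcium response no higher than 100% minus 3 SD of agonist-only control wells, with starting fluorescence near control levels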;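 further: agonist BAM8-22 given at a near maximal EC90 to ECmax level; peak minus minimum fluorescence divided by baseline after agonist addition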
HEK293 Ca flux = nonspecific calcium signal in parental HEK293, confirmation, counter-screen for MrgX1 antagonist project, parental HEK293 cells, Fluo-4 calcium flux; fluorescence ratio F(max-min)/F0 at 10 µM; shares compounds with MrgX1 antag; AID 624111, 2012; Fluo-4 calcium fluorescence, FDSS; 4,000 tested, 2% active;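 active means duplicate-averaged calcium fluorescence ratio at least three times the standard deviation of buffer wells, a nonspecific response in parental cells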
HEK293 Ca counter = calcium response in parental HEK293 cells, primary screen, counter-screen for MrgX1 allosteric activator project, cell-based, Fluo-4 calcium flux, duplicate | shares compounds with MrgX1 antag | Fluo-4 fluorescence ratio; active compounds read high | fluorescence ratio F(max-min)/F0 at 10 µM | 4,000 tested, 0.4% active | AID 624114, 2012;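 active means calcium fluorescence ratio, averaged over duplicates, at least 3 SD of the buffer-well ratio, meaning a nonspecific response in receptor-free cells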;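 further: untransfected parental HEK293 lacking MrgX1 used as counterscreen for MrgX1 allosteric activators; fluorescence change taken during the second addition on a kinetic imager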
HEK293 Ca cntr2 = calcium response in parental HEK293 cells, primary screen, counter-screen for MrgX1 agonist project, cell-based, Fluo-4 calcium flux, duplicate, agonist mode | shares compounds with MrgX1 antag | Fluo-4 calcium fluorescence (FDSS); active compounds read high | fluorescence ratio F(max-min)/F0 at 10 µM | 4,000 tested, 8.7% active | AID 624115, 2012;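 active means calcium fluorescence ratio at least three times the spread of buffer wells, meaning a non-specific response in parental cells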
Active calls of the source: *; i = inactive; . = no result given.

SMILES | MrgX1 PAM | MrgX1 ag | RGS4 pot | MrgX1 antag | RGS4 inh | MrgX1 ant reconf | HEK293 Ca flux | HEK293 Ca counter | HEK293 Ca cntr2
O=C1CCCN1CCCNC(=S)Nc1ccccc1 | i | i | i | i | i | . | . | . | .
N#CC1(NC(=O)CN2CCc3ccccc3C2)CCCC1 | i | i | i | i | i | . | . | . | .
CC(=O)NCCc1ccc(S(=O)(=O)NC2OC(=O)c3ccccc32)cc1 (stereo not drawn) | i | i | i | -4.8* | i | i | i | i | i
COC(=O)[C@H](C)[C@@H]1C[C@@]1(C)[C@@H](NC(=O)OCc1ccccc1)c1ccccc1 | i | i | i | -5.4* | i | 75%* | i | i | i
Cc1noc(C)c1C(=O)NCCCN1CCCC1=O | i | i | i | -4.9* | i | 81%* | i | i | i
Cc1cc(C)n2c(=O)c3ccc(Cl)cc3nc2c1C#N | i | i | i | -5.8* | i | i | i | i | i
CCOC(=O)c1cccc(NC(=O)COc2nsnc2N2CCOCC2)c1 | i | i | i | i | i | . | . | . | .
Cc1onc(-c2c(Cl)cccc2Cl)c1C(=O)N1C=CC(C(F)(F)F)=NCC1 | i | i | i | -9.2* | i | i | i | i | i
Cc1cccc(C)c1NC(=O)CSc1ncnc2nc[nH]c12 | i | i | i | -4.7* | i | i | i | i | i
O=C(Nc1ccccc1O)C(c1ccccc1)c1ccccc1 | i | i | i | -5.1* | i | 76%* | i | i | i
Cc1cccc(NS(=O)(=O)c2ccc(C)c(C(=O)OCC(=O)Nc3cc(C)on3)c2)c1 | i | i | i | i | i | . | . | . | .
O=C(O)C1C2C=CC(C2)C1C(=O)NC(c1ccccc1)c1ccccc1 (stereo not drawn) | i | i | i | i | i | . | . | . | .
Cc1sc2nc(SCC(=O)N3CCOCC3)[nH]c(=O)c2c1-c1ccccc1 | i | i | i | -5.1* | i | i | i | i | i
Cc1ccc(NS(=O)(=O)c2ccc(C(=O)N3CCN(c4ncccn4)CC3)cc2)cc1 | i | i | i | -5.4* | i | i | i | i | i
CCOC(=O)c1ccc(NC(=O)CN(Cc2ccc(Cl)cc2)S(C)(=O)=O)cc1 | i | i | i | i | i | . | . | . | .
O=C(CCCN1C(=O)c2cccc3cccc(c23)C1=O)Nc1ccon1 | i | i | i | i | i | . | . | . | .
Cc1cccc(NS(=O)(=O)c2cc(C(=O)N3CCCCCC3)ccc2C)c1 | i | i | i | i | i | . | . | . | .
CCc1cccc(NC(=O)CCC(=O)N2CCSc3ccccc32)c1 | i | i | i | i | i | . | . | . | .
O=C(CNS(=O)(=O)c1cccc2nsnc12)NCc1ccc(Cl)cc1 | i | i | i | -7.3* | i | 61%* | i | i | i
Cc1ccc(CNC(=O)Cc2ccc(-n3cccc3)cc2)cc1 | i | i | i | i | i | . | . | . | .
CCc1ccc(CN2CCC(CO)(CC3CCCCO3)CC2)o1 (stereo not drawn) | i | i | i | i | i | . | . | . | .
CS/C(N)=N/C(=S)Nc1cccc(Cl)c1 | i | i | i | -4.6* | i | i | i | i | i
CCc1sc(NC(=O)COC)nc1-c1ccccc1 | i | i | i | -4.6* | i | i | i | i | i
COc1ccc(-c2cn3c(C)c(C(=O)Nc4cccc(C)n4)sc3n2)cc1 | i | i | i | -5.3* | i | 82%* | i | i | i
CCCCn1c(N)c(N(CCC(C)C)C(=O)CC2CCCC2)c(=O)[nH]c1=O | i | i | i | i | i | . | . | . | .
SMILES | MrgX1 PAM | MrgX1 ag | RGS4 pot | MrgX1 antag | RGS4 inh | MrgX1 ant reconf | HEK293 Ca flux | HEK293 Ca counter | HEK293 Ca cntr2
CCN=C(NCC)SC1CC(=O)N(c2ccccc2)C1=O (stereo not drawn) | i | i | i | -8.2* | i | i | i | i | i
COCc1cc(=O)[nH]c(=S)[nH]1 | i | i | i | -7.1* | i | i | i | i | i
CCOc1cc(S(=O)(=O)NCc2cccnc2)c(C)cc1C | i | i | i | -4.9* | i | i | i | i | i
CCN(c1ccccc1)c1cc(C)nc2ncnn12 | i | i | i | -6.6* | i | i | i | i | i
COc1ccccc1N1C(=O)C2C3C=CC(C3)C2C1=O (stereo not drawn) | i | i | i | i | i | . | . | . | .
Cn1c(=O)c2c(ncn2CCN(CCO)Cc2ccccc2)n(C)c1=O | i | i | i | -6.7* | i | 81%* | i | i | i
O/C=c1\ccc2cccc3nc(C(F)(F)F)nc1c23 | i | i | i | i | i | . | . | . | .
COc1ccc(S(=O)(=O)N(C)CC(=O)NCc2ccco2)cc1OC | i | i | i | i | i | . | . | . | .
COc1ccc(NC(=O)CN(C)C(=O)c2ccc(-c3ccccc3Cl)o2)cc1 | i | i | i | -4.7* | i | i | i | i | i
O=C(NCCO)C(=O)Nc1cc2c3c(c1)CC(=O)N3CCC2 | i | i | i | i | i | . | . | . | .
